Results reported in ChEMBL document CHEMBL1649392, “Synthesis of substituted 3-amino-N-phenyl-1H-indazole-1-carboxamides endowed with antiproliferative activity” (Eur J Med Chem, 2011).

Legend:
Format in all cases: functional
OVCAR-8 = experiment: Antiproliferative activity against human OVCAR8 cells after 48 hrs by sulforhodamine B assay; details: OVCAR-8, 48 h
Outline: (§1)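 NCI 60-cell-line panel covering nine cancer types (leukemia, non-small cell lung, colon, CNS, melanoma, ovarian, renal, prostate, breast). Compounds were first tested at a single dose, then in a five-dose screen (series starting 0.01, 0.1 …) if they met NCI threshold criteria. Reported per line: GI50 (molar concentration inhibiting 50% net growth), TGI (total growth inhibition) and LC50 (50% net cell death).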

BT-549 = experiment: Antiproliferative activity against human BT549 cells after 48 hrs by sulforhodamine B assay; details: BT-549, 48 h; outline: as §1
OVCAR-4 = experiment: Antiproliferative activity against human OVCAR4 cells after 48 hrs by sulforhodamine B assay; details: OVCAR-4, 48 h; outline: as §1
TK-10 = experiment: Antiproliferative activity against human TK10 cells after 48 hrs by sulforhodamine B assay; details: TK-10, 48 h
Outline: (§2)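 NCI 60-cell-line panel screen: single dose 10 µM first, then 5-dose testing (0.01, 0.1, … molar series). For each line, GI50 is the molar concentration giving 50% inhibition of net cell growth, TGI gives total inhibition of net growth, and LC50 gives 50% net cell death. Method follows the NCI DTP protocol.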

HCT-116 = experiment: Antiproliferative activity against human HCT116 cells after 48 hrs by sulforhodamine B assay; details: HCT-116, 48 h; outline: as §1
UO-31 = experiment: Antiproliferative activity against human UO31 cells after 48 hrs by sulforhodamine B assay; details: UO-31, 48 h; outline: as §2
NCI-H23 = experiment: Antiproliferative activity against human NCI-H23 cells after 48 hrs by sulforhodamine B assay; details: NCI-H23, 48 h; outline: as §1
786-0 = experiment: Antiproliferative activity against human 786-0 cells after 48 hrs by sulforhodamine B assay; details: 786-0, 48 h; outline: as §1
EKVX = experiment: Antiproliferative activity against human EKVX cells after 48 hrs by sulforhodamine B assay; outline: as §1
OVCAR-3 = experiment: Antiproliferative activity against human OVCAR3 cells after 48 hrs by sulforhodamine B assay; details: OVCAR-3, 48 h; outline: as §1
NCI-H226 = experiment: Antiproliferative activity against human NCI-H226 cells after 48 hrs by sulforhodamine B assay; details: NCI-H226, 48 h; outline: as §1
SF-539 = experiment: Antiproliferative activity against human SF539 cells after 48 hrs by sulforhodamine B assay; details: SF-539, 48 h, read-out: LC50 (the source's name); outline: as §1
U-251 = experiment: Antiproliferative activity against human U251 cells after 48 hrs by sulforhodamine B assay; details: U-251, 48 h; outline: as §2
SW-620 = experiment: Antiproliferative activity against human SW620 cells after 48 hrs by sulforhodamine B assay; details: SW-620, 48 h; outline: as §2
K562 = experiment: Antiproliferative activity against human K562 cells after 48 hrs by sulforhodamine B assay; details: K562, 48 h; outline: as §1
A549 = experiment: Antiproliferative activity against human A549 cells after 48 hrs by sulforhodamine B assay; details: A549, 48 h; outline: as §1
MOLT-4 = experiment: Antiproliferative activity against human MOLT4 cells after 48 hrs by sulforhodamine B assay; details: MOLT-4, 48 h, read-out: LC50 (the source's name); outline: as §1
M14 = experiment: Antiproliferative activity against human M14 cells after 48 hrs by sulforhodamine B assay; details: M14, 48 h; outline: as §1
MDA-MB-231 = experiment: Antiproliferative activity against human MDA-MB-231 cells after 48 hrs by sulforhodamine B assay; details: MDA-MB-231, 48 h, read-out: LC50 (the source's name); outline: as §1
[1] = read-out: LC50 (the source's name)

With `Nc1nn(C(=O)Nc2ccc(Cc3ccccc3)cc2)c2ccccc12` the TGI (OVCAR-8) was 63.9 µM, the CC50 (OVCAR-8; [1]) was > 100 µM and the TGI (BT-549) was 39.6 µM. The CC50 (BT-549; [1]) was > 100 µM, the TGI (OVCAR-4) was 40.4 µM and the CC50 (OVCAR-4; [1]) was > 100 µM. The TGI (TK-10) was > 100 µM, the CC50 (TK-10; [1]) was > 100 µM and the LC50 (concentration causing 50% net cell death) (HCT-116) was > 100 µM. The TGI (HCT-116) was > 100 µM, the TGI (UO-31) was > 100 µM and the CC50 (UO-31; [1]) was > 100 µM. For the same molecule, the TGI (NCI-H23) was 83.5 µM, the CC50 (NCI-H23; [1]) was > 100 µM and the TGI (786-0) was 26.2 µM. The CC50 (786-0; [1]) was 92.7 µM, the TGI (EKVX) was 92 µM and the CC50 (EKVX; [1]) was > 100 µM. For the same molecule, the TGI (OVCAR-3) was 63.1 µM, the CC50 (OVCAR-3; [1]) was > 100 µM and the TGI (NCI-H226) was 58.2 µM. The CC50 (NCI-H226; [1]) was > 100 µM, the CC50 (SF-539) was > 100 µM and the LC50 (concentration giving 50% net cell death) (U-251) was 65.9 µM. The TGI (U-251) was 30.2 µM, the TGI (SW-620) was 41.5 µM and the CC50 (SW-620; [1]) was > 100 µM. The GI50 (K562) was 1200 nM, the LC50 (concentration causing 50% net cell death) (K562) was > 100 µM and the TGI (A549) was 48.6 µM. The CC50 (A549; [1]) was > 100 µM, the CC50 (MOLT-4) was > 100 µM and the TGI (M14) was > 100 µM. The CC50 (M14; [1]) was > 100 µM and the CC50 (MDA-MB-231) was > 100 µM.
